Compounds with a hit are over-represented: about 2.3% of the library has one in this group of screens.
Autophagy HCS = modulators of autophagy. MEF GFP-LC3 puncta imaging; test concentration mostly 10 µM. calls only at 10 µM (by protocol). 190,000 tested, 0.98% active;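 active = percentage of spot-positive cells more than 3 SD above its plate mean, without a fluorescence outlier flag or 80% toxicity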;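 note: spot-positive cell cutoff set from DMSO-treated cells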
bCat nuc transl = beta-catenin nuclear translocation modulation; HeLa beta-catenin nuclear translocation, immunofluorescence imaging; nuclear translocation activity, % at 5 µM; 190,000 tested, 0.3% active;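 active = nuclear translocation activity above 50% at 5 µM, with a well cell count of 50 or more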;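 note: per-cell ratio of nuclear to cytoplasmic median beta-catenin stain intensity; plate controls were DMSO negative control for no effect and GSK-3 inhibitor IX positive control for full effect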
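Test system: human HeLa cells, native beta-catenin. Compound dosing: 5 µM primary single dose, 0.1% DMSO, 0.02–20 µM confirmation series. Incubation: compound exposure 24 h at 37°C. Detection: beta-catenin immunostaining with DAPI counterstain, 20x imaging, 6 fields/well. Read-out basis: Nuclear/cytoplasmic beta-catenin signal ratio, % activation.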
Insulin prom up = MIN6 insulin promoter up-regulation. MIN6 insulin promoter-GFP reporter, high-content imaging; stronger effect = higher value. z-score at 5 µM. 190,000 tested, 0.3% active;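 active = z-score above 3 at 5 µM with at least 500 cells counted in the well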
Dynein cargo inh = blocks dynein driven cargo transport along microtubules; 3617.4 mouse cells, GR-EGFP nuclear translocation imaging; test concentration mostly 20 µM; stimulated with dexamethasone, 1 µM; stronger effect = lower value; AID 1381; z-score, hits read low; 220,000 tested, 0.47% active;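 active = plate z-score of nuclear minus cytoplasmic receptor signal below a set negative limit, without overly bright fluorescence or cell loss, cut at about -3.5 in these data, passing the limit was not always enough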;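 note: z-score of nuclear minus cytoplasmic ring GR-EGFP intensity difference per well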
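Schedule: 48 h induction, then 1 h compound, then 30 min agonist, 37 °C. Buffer or medium: tetracycline-free induction medium containing charcoal-stripped FBS. Reagent: 1.0 µM final dexamethasone stimulus. Evaluation: nuclear versus cytoplasmic GR-EGFP signal, averaged per well. Signal: high-content fluorescence imaging after fixation.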
MT stabilize HCS = microtubule stabilization, imaging screen; % tubulin-high responders, % at 10 µM; HeLa tubulin immunostaining HCS, 24 h; share of cells brighter than vehicle mean+2SD; 200,000 tested, 0.83% active;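 active = plate Z-score above 3 for both tubulin-high and condensed-nucleus cell shares, with cell loss under 80%, at 10 µM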;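 note: anti alpha tubulin signal scored within the nucleus-defined area of each cell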
* hit, by the source's call; i = inactive; · = not tested or not shown; + = active, no number.

SMILES	Autophagy HCS	bCat nuc transl	Insulin prom up	Dynein cargo inh	MT stabilize HCS
CCOC(=O)c1ccc(Oc2cc(C)nc(SC)n2)cc1	i	0	0.15	-0.81	44*
COc1ccc(NC(=O)c2ccccc2)c([N+](=O)[O-])c1	i	-2	0.76	0.17	4
COc1ccc(C2C=C(c3ccc(Br)s3)Nc3ncnn32)cc1OC (centres undefined)	i	58*	-0.39	-0.08	29*
c1ccc2c(-c3csc(-c4ccncc4)n3)c[nH]c2c1	+	1	·	0.17	4
CCN1CCN(C(c2cc3cccc(C)c3[nH]c2=O)c2nnnn2Cc2ccccc2)CC1 (centres undefined)	i	0	0.33	-0.26	3
Cn1cc(/C=C(\C#N)C(=O)Nc2cccc([N+](=O)[O-])c2)c2ccccc21	+	0	·	0.39	2
C/C(=N/NC(=O)CN1CCN(Cc2ccccc2Cl)CC1)c1cccs1	·	0	0.11	-0.4	·
COc1cc(C(=O)Nc2ccc3c(c2)Cc2ccccc2-3)cc(OC)c1OC	i	6	-0.07	0.95	5
Cc1ccc(S(=O)(=O)N2CCN(C(=S)NCc3ccc4c(c3)OCO4)CC2)cc1	i	-3	-0.88	0.32	3
Cc1[nH]c(C)c2c(=O)[nH]ncc12	·	0	0.01	-0.73	·
CCOC(=O)C1=C(O)/C(=C/c2cn(CC(=O)NCC3CCCO3)c3ccccc23)SC1=Nc1ccc(C)cc1 (centres undefined)	+	·	·	-0.8	4
CC(=O)N1N=C(c2ccco2)CC1c1cccs1 (centres undefined)	i	-5	0.38	-0.23	4
Cc1c(-c2nc(N)nc(Nc3ccccc3)n2)oc2ccccc12	i	-1	-0.14	-0.14	25*
Cc1ccnc(NC(=O)/C=C/c2cccs2)c1	i	2	-0.01	1.1	14*
CC(C)c1ccc(C2C(C#N)=C(N)N3C(=C2C#N)Sc2ccccc23)cc1 (centres undefined)	+	0	0.92	-1	4
Cc1cccc(N2CCN(C(=S)Nc3ccc4nc(N5CCN(C)CC5)cc(C)c4c3)CC2)c1C	+	3	·	0.48	8
Cc1cccc(-n2c(=S)[nH]c3nc4c(cc3c2=O)COC(C)(C)C4)c1	·	-4	-0.7	1.3	·
CCC(=O)c1ccc(OCC(O)CN(C)C2CCCCC2)cc1 (centres undefined)	i	·	·	-0.079	3
COc1ccc(NC(=O)Cc2c(Sc3ccccc3)c3ccccc3n2C)cc1	i	-3	-0.01	0.83	3
O=C(NCC1CCCO1)c1ccc(NS(=O)(=O)c2cccs2)cc1 (centres undefined)	·	-3	-0.1	-0.19	·
COc1cccc(-c2cc(C(=O)Nc3cc(OC)c(OC)c(OC)c3)no2)c1	i	·	-0.34	0.27	49*
CCOc1cccc2cc(-c3csc(NC(=O)CCC(=O)N4CCC(C)CC4)n3)c(=O)oc12	+	·	-0.37	1.3	6
N/C(=N\OC(=O)c1csnn1)c1ccc(C(F)(F)F)cc1	·	0	-0.34	-0.23	·
CCOC(=O)c1sc2nc(CSc3ccccc3)nc(N3CCCN(C)CC3)c2c1C	+	3	-2.8	2.3	3
N#Cc1sc2nc(-c3cccs3)cc(-c3ccc(Cl)cc3)c2c1N	+	1	-0.14	1.7	14
SMILES	Autophagy HCS	bCat nuc transl	Insulin prom up	Dynein cargo inh	MT stabilize HCS
Cc1ccc(NC(=O)c2cccs2)cc1S(=O)(=O)Nc1cccc(Cl)c1	i	-2	-0.27	-1.1	3
CCOC(=O)/C=c1\s/c(=C\c2c(OC)ccc3ccccc23)c(=O)n1CC(=O)NCC1CCCO1 (centres undefined)	i	190*	-0.32	-0.8	14
CCc1ccc(NC(=O)/C(C#N)=C/c2cc3ccc(C)cc3nc2N2CCOCC2)cc1	+	·	0.55	-0.36	3
Cc1ccc(Cn2c(SCC(=O)NCC3CCCO3)nc3c2c(=O)n(C)c(=O)n3C)cc1 (centres undefined)	i	-1	0.6	-0.32	2
CCOC(=O)N1CCN(/C=C(\C#N)c2nc3ccccc3s2)CC1	+	-5	·	-3.3	4
CCC(=O)OCC(=O)c1c(N)n(Cc2ccccc2)c(=O)n(C)c1=O	i	-3	3.3*	2.1	1
COc1ccc2c(c1)C(=O)N(c1ccccc1C)C(=O)C2(C)C	i	0	-0.57	0.21	19*
COC(=O)c1cn(C(=O)c2ccc(C)cc2C)c2ccccc12	i	-2	0.71	-0.68	15*
O=[N+]([O-])c1ccccc1-c1ccc(/C=N/n2cnnc2)o1	i	4	-0.81	0.0063	1
O=[N+]([O-])c1ccc(O)c2ncccc12	i	·	·	-0.49	4
COc1cc(CN2CCN(c3cccc(Cl)c3)CC2)cc(OC)c1OC	i	-2	·	-0.87	46*
O=C1c2cccc3c(N4CCCCC4)ccc(c23)C(=O)N1c1ccc(O)cc1	+	1	6.1*	0.32	8
CC(/C=C/C(=O)c1ccc(C)cc1)=C\c1ccccc1	i	0	0.72	-0.72	3
Cc1cc(C)n(-c2nc(NCCCN(C)C)c3c4c(sc3n2)CCCC4)n1	·	-1	-0.63	0.87	·
COc1ccc2c(c1)C(=O)N(c1ccccc1OC)C(=O)C2	i	·	0.86	-1.1	3
CCC(C)Oc1ccccc1C1CC(=O)NC2=C1C(=O)CCC2 (centres undefined)	i	10	0.05	0.018	60*
CCOC(=O)C1CCCN(S(=O)(=O)c2ccc(OC)c3ccccc23)C1 (centres undefined)	i	·	0.41	-1.3	11*
COC(=O)c1ccc(NC(=O)CN2CCN(c3ccc(Cl)cc3)CC2)cc1	+	1	1.7	-0.062	3
COc1cc(NC(=O)[C@@H](NC(=O)c2ccco2)C(C)C)c(OC)cc1NC(=O)c1ccccc1	i	-1	0.07	-1	4
O=C(CCCN=C1NS(=O)(=O)c2ccccc21)OCc1cc([N+](=O)[O-])cc2c1OCOC2	+	-2	-0.66	0.047	5
CC(=O)c1ccc(NC(=S)NCCc2cccc(Cl)c2)cc1	i	0	·	-0.63	2
Oc1ccc(C2=NNC(=NCc3ccc4c(c3)OCO4)SC2)c(O)c1	i	117*	1.4	-0.24	11
CCOC(=O)N1CCC(n2c(=S)[nH]c3cc(OCC)c(OCC)cc3c2=O)CC1	+	·	-0.24	0.45	2

Assay outcomes: PubChem, several laboratories
